TRPC4 PAM: TRPC4 (mouse) allosteric potentiation | Q9QUQ5 | HEK293 TRPC4beta/mu-opioid, DAMGO EC20, Fluo-4 Ca2+ flux; stronger effect = higher value | B-score at 10 µM | hit rate 0.42% among 310,000;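 active = B-score of calcium response area above 5 SD of library B-scores, with initial fluorescence ratio within 5 SD of library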;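 also: B-score of integrated fluorescence ratio over time as area under calcium response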
TRPC4 agonist: TRPC4 (mouse) channel activation. Q9QUQ5. HEK293 TRPC4beta/mu-opioid, Fluo4 calcium fluorescence; stronger effect = higher value. B-score at 10 µM. hit rate 0.49% among 310,000. AID 2237;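 active = B-score above 5 SD of library B-scores, and initial fluorescence ratio not above library mean plus 5 SD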;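 also: positive B-score marks a calcium rise read as TRPC4 activation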
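Assay system – TRPC4beta and mu-opioid receptor HEK293 stable cells · Measured by – Fluo4 fluorescence, kinetic · Schedule – dye loading 45 min room temperature, 110 s kinetic read · Read-out – B-scored integrated calcium fluorescence ratio · Controls – buffer and maximal DAMGO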
TRPC6 inhibitor: inhibitors of mouse TRPC6 channel. HEK293-TRPC6, membrane potential dye, ACh-evoked depolarization; stronger effect = lower value. Q61143. B-score at 10 µM. hit rate 1.1% among 310,000. AID 2553;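 active = B-score under library mean minus 3 SD, initial fluorescence not abnormally high, positive integrated signal ratio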;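 also: B-score derived from integrated fluorescence ratio over the kinetic read; more negative B-score means stronger inhibition of depolarization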
Target sequence (Q61143 whole entry, looked up): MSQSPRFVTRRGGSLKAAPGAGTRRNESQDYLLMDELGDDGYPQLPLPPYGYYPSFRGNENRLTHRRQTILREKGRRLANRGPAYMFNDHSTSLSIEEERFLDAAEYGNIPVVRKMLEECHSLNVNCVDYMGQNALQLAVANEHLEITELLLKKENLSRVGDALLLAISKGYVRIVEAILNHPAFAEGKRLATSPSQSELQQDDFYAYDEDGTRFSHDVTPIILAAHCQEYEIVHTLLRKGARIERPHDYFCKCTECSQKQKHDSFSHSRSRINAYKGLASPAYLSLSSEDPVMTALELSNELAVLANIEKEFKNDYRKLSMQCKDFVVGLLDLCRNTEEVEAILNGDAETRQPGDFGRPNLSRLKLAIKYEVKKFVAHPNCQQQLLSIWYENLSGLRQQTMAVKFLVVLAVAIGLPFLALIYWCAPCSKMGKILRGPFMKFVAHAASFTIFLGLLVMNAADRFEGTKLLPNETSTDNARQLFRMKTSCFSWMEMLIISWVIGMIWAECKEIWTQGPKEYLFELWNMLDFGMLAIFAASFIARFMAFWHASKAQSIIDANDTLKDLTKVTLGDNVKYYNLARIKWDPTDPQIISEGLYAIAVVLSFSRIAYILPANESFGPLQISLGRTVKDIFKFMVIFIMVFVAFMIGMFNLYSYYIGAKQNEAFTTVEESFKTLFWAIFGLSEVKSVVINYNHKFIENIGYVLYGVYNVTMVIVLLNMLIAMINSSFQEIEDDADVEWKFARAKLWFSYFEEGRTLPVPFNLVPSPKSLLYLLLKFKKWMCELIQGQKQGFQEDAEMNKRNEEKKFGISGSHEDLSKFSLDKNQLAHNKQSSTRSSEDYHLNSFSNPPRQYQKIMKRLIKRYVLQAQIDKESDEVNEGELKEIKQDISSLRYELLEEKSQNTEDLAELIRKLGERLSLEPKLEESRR
TRPC4 inh: inhibitors of mouse TRPC4 channel. Q9QUQ5. HEK293 TRPC4beta/mu-opioid, DAMGO-evoked Fluo4 calcium flux; stronger effect = lower value. B-score at 10 µM. hit rate 0.39% among 300,000. AID 2247;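 active = B-score over 3 SD under the library average, no early fluorescence shift, positive overall ratio signal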
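Signal: kinetic Fluo4 fluorescence imaging of calcium influx. Material: stable TRPC4beta/mu-opioid receptor HEK293 cells. Probe or stimulus: DAMGO in two steps, submaximal then maximal.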
TRPC6 act: activates the mouse TRPC6 cation channel; AID 2550; hit rate 0.13% among 310,000; B-score at 10 µM; HEK293-TRPC6 membrane potential dye fluorescence; stronger effect = higher value; Q61143;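 active = B-score of the integrated fluorescence ratio above library mean plus 3 SD, and starting fluorescence ratio within library mean plus 5 SD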;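 also: higher score means more depolarization so channel activation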
TRPC4 sel inh 2: second check of whether TRPC6 inhibitors also affect mouse TRPC4. shares compounds with TRPC6 inhibitor. HEK293 TRPC4/MOR, membrane potential dye fluorescence; channel activated by saturating DAMGO dose. inhibition, % at 10 µM. hit rate 42% among 920;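 active = compounds whose fluorescence signal differed from control wells by over 3 SD, either direction, in both duplicate plates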
TRPC4 spec: selectivity of TRPC6 inhibitors: effect on mouse TRPC4; shares compounds with TRPC6 inhibitor; HEK293 TRPC4/mu-opioid, membrane potential fluorescence; activity change, negative = inhibition, % at 10 µM; hit rate 61% among 920; AID 2777;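 active = rise or fall in signal beyond 3 SD of buffer-only wells in both replicate plates, either sign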;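 also: integrated kinetic ratio of fluorescence range over baseline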
HEK293 MPD ctr 2-1: second check of TRPC6 inhibitor effects in parental HEK293 cells; shares compounds with TRPC6 inhibitor; parental HEK293 membrane potential dye fluorescence; maximal acetylcholine challenge after compound addition; signal change vs control, % at 10 µM; hit rate 31% among 920; AID 2779;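 active = membrane potential signal moving either way by over 3 SD of the maximum-effect control, in both duplicate plates, meaning non-specific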
HEK293 MPD ctr-1: counter-screen for TRPC6 inhibitors: effect in parental HEK293 cells; shares compounds with TRPC6 inhibitor; membrane potential signal change, % at 10 µM; hit rate 60% among 920; parental HEK293 membrane potential dye fluorescence;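 active = membrane potential signal shifting up or down by more than 3 SD of buffer-only wells, on both duplicate plates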
HEK293 MPD ctr-2: checks TRPC6 modulator effects in parental HEK293 cells | AID 488924 | hit rate 51% among 2,400 | membrane potential dye fluorescence | membrane potential signal change, % at 10 µM | shares compounds with TRPC6 inhibitor;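 active = membrane potential signal moves up or down beyond 5 SD from buffer-only wells, on both duplicate plates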
HEK293 MPD ctr 2-2: parental HEK293 nonspecific activity of TRPC6 modulators, second screen. shares compounds with TRPC6 inhibitor. membrane potential dye fluorescence; after compound, maximal acetylcholine stimulation. inhibition, % at 10 µM. hit rate 14% among 2,400. AID 488926;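 active = membrane potential signal drops by more than 5 SD from the mean control signal, in both duplicate plates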;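 also: plate controls were acetylcholine ECmax control wells for no effect and buffer only wells for full effect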
TRPC4/MOR mod: selectivity of TRPC6 modulators against mouse TRPC4 | shares compounds with TRPC6 inhibitor | HEK293 TRPC4/mu-opioid, membrane potential fluorescence | percent change from control (negative = decrease, positive = increase), % at 10 µM | hit rate 69% among 2,400;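 active = membrane potential signal moved up or down beyond 5 SD of buffer control wells, in both duplicate plates, actives on both sides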;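 also: plate controls were assay buffer wells for no effect and DAMGO maximal-effect wells for full effect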
TRPC4 ctr inh 2: second selectivity test of TRPC6 modulators against mouse TRPC4; HEK293 TRPC4/mu-opioid, membrane potential dye fluorescence; stimulated with maximal-effect DAMGO; hit rate 55% among 2,400; inhibition, % at 10 µM; shares compounds with TRPC6 inhibitor; AID 488928;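 active = drop in membrane potential signal beyond 5 SD of the control wells in both duplicate plates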;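 also: TRPC4 counter screen for TRPC6 hits run under conditions tuned for TRPC6 not TRPC4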
TRPC6 block conf: confirmation of mouse TRPC6 inhibitors | HEK293-TRPC6, membrane potential dye, ACh-evoked depolarization | inhibition, % at 10 µM | shares compounds with TRPC6 inhibitor | hit rate 43% among 3,300 | AID 488960;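 active = fluorescence ratio falls more than 5 SD below the full-stimulation control mean, in both duplicate runs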;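 also: integrated fluorescence ratio of peak minus minimum over baseline after agonist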
TRPC6 act conf: mouse TRPC6 activator confirmation. AID 488961. activation, % at 10 µM. shares compounds with TRPC6 inhibitor. hit rate 11% among 2,800. HEK293-TRPC6 membrane potential dye fluorescence, FDSS;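 active = ratio signal rise beyond 5 SD above unstimulated control wells' mean, seen in both duplicate runs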;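 also: plate controls were buffer EC0 wells for no effect and acetylcholine ECmax response for full effect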
Active calls of the source: *; i = inactive; . = no result given; + = active, no number. Only some compounds are listed: those with a hit (about 2.3% of all), similar ones and a draw of the others.

SMILES	TRPC4 PAM	TRPC4 agonist	TRPC6 inhibitor	TRPC4 inh	TRPC6 act	HEK293 MPD ctr-2	HEK293 MPD ctr 2-2	TRPC4/MOR mod	TRPC4 ctr inh 2	TRPC6 block conf	TRPC6 act conf	others
COc1ccc(C(=O)c2coc3ccc(O)c(CN4CCCCC4)c23)cc1	i	i	-8.82*	i	i	.	.	.	.	i	i	TRPC4 sel inh 2=39.5%*;TRPC4 spec=i;HEK293 MPD ctr 2-1=i;HEK293 MPD ctr-1=1.5%*
COc1ccccc1N1CCN(C2=Nc3cccc4cccc2c34)CC1	i	i	-8.66*	i	i	-214.0%*	79.0%*	-45.0%*	83.5%*	60.5%*	i
Cc1c(Br)c([N+](=O)[O-])nn1CC(=O)N1CCc2ccccc2C1	i	i	i	i	i	.	.	.	.	.	.
CC(=O)Nc1c(-c2ccccc2)nc2ccc(Cl)cn12	i	i	i	i	i	.	.	.	.	.	.
COc1ccc([C@H]2[C@H](C(=O)C(C)(C)C)N3N=Cc4ccccc4C3C23C(=O)OC(C)(C)OC3=O)cc1 (stereo not given in full)	i	i	-6.03*	i	i	i	i	9.0%*	i	i	i
CCc1ccc2oc(-c3ccc(OC)cc3)cc(=Nc3c(C)n(C)n(-c4ccccc4)c3=O)c2c1	i	i	-7.84*	i	i	.	.	.	.	i	i	TRPC4 sel inh 2=i;TRPC4 spec=-13.0%*;HEK293 MPD ctr 2-1=i;HEK293 MPD ctr-1=-245.5%*
Cc1cn2c(N)c(C=C3C=C(Cl)C(=O)C(Cl)=C3)c(=O)nc2s1	i	i	i	i	82.6*	+	198.5%*	360.5%*	i	i	429.5%*
O=[N+]([O-])c1ccc2nc(SCc3cn4cc(Cl)ccc4n3)[nH]c2c1	i	i	-5.43*	i	i	i	i	i	i	i	i
O=C(c1ccccc1)N1CCN(C2CCCCC2)CC1	i	i	i	i	i	.	.	.	.	.	.
Cc1cccn2c(=O)c3cc(C(=O)NC4CCCCC4)c(=N)n(Cc4ccc(F)cc4)c3nc12	i	i	i	i	i	.	.	.	.	.	.
Oc1[nH]c2ccc(Br)cc2c1N=NC(=S)NCC1CCCO1 (stereo not given)	i	i	-8.84*	i	i	.	.	.	.	i	i	TRPC4 sel inh 2=i;TRPC4 spec=i;HEK293 MPD ctr 2-1=i;HEK293 MPD ctr-1=i
CCSc1nc(C)cc(Oc2ccc(=O)n(C)n2)n1	i	i	-8.6*	i	i	.	.	.	.	i	i	TRPC4 sel inh 2=i;TRPC4 spec=i;HEK293 MPD ctr 2-1=i;HEK293 MPD ctr-1=i
CCCCCNc1nc2sc3c(c2c(=O)n1-c1cccc(Cl)c1)CCN(C)C3	i	i	-5.45*	i	i	i	i	i	68.5%*	45.0%*	i
Cc1cc(N2CCCC2)ccc1/C=C1\NC(=S)N(C)C1=O	i	70*	i	i	51.7*	i	i	33.0%*	i	i	32.0%*
Cc1ccc(-c2cc3nc(C)cc(NCc4ccco4)n3n2)cc1	i	i	i	i	i	.	.	.	.	.	.
CN(C)CCOC(=O)/C(=C/c1cn(C)c2ccccc12)NC(=O)c1ccccc1	i	i	-7.7*	i	i	.	.	.	.	i	i	TRPC4 sel inh 2=i;TRPC4 spec=i;HEK293 MPD ctr 2-1=i;HEK293 MPD ctr-1=i
CSc1nnc(C)c(/C=C/Nc2ccc(Cl)cc2)n1	i	i	i	i	14*	214.0%*	i	35.5%*	i	i	36.5%*
O=c1c2ccccc2[nH]c(=S)n1CCN1CCCC1	i	i	i	i	i	.	.	.	.	.	.
COC(=O)c1ccc(CN2CCCC(CCC(=O)NCc3ccc(C)o3)C2)cc1 (stereo not given)	i	i	-7.93*	i	i	.	.	.	.	56.3%*	i	TRPC4 sel inh 2=i;TRPC4 spec=0.0%*;HEK293 MPD ctr 2-1=i;HEK293 MPD ctr-1=3.2%*
Cc1c(C)n(-c2ccccc2)c2ncnc(NCCCN(C)C)c12	i	i	i	i	i	.	.	.	.	.	.
CCOC(=O)Nc1ccc2c(c1)N(C(=O)CCN1CCN(C)CC1)c1ccccc1S2	i	i	i	i	i	.	.	.	.	.	.
O=C(CCN1CCN(c2ccccc2)CC1)N/N=C/c1ccccc1OC(F)F	i	i	i	i	i	.	.	.	.	.	.
COc1ccc(S(=O)(=O)N2CCOC23CCN(S(=O)(=O)c2cc(F)ccc2F)CC3)cc1	i	i	i	i	i	.	.	.	.	.	.
O=Cc1cn(CC(=O)Nc2ccc3c(c2)OCO3)c2ccccc12	i	i	i	i	i	.	.	.	.	.	.
COc1ccc(-c2c[n+]3c(n2-c2ccccc2)SCC3)cc1OC	i	i	i	i	i	.	.	.	.	.	.
c1ccc2nc3ccccc3nc2c1	i	i	i	i	i	.	.	.	.	.	.
CCCc1nc(NCCO)c(C#N)c2c1CCCC2	i	i	i	i	i	.	.	.	.	.	.
Cc1onc(-c2c(F)cccc2Cl)c1C(=O)NC(=S)Nc1c(C)n(C)n(-c2ccccc2)c1=O	i	i	-9.22*	i	i	.	.	.	.	i	i	TRPC4 sel inh 2=i;TRPC4 spec=i;HEK293 MPD ctr 2-1=38.5%*;HEK293 MPD ctr-1=i
COc1cccc(C(=O)NC2CC3CCCC(C2)N3Cc2ccc(C)cc2)c1 (stereo not given)	i	i	i	i	i	.	.	.	.	.	.

Screening results deposited in PubChem BioAssay by Johns Hopkins Ion Channel Center.
